Reference: ChEMBL document CHEMBL1240416, “Synthesis, structure and DNA cleavage studies of coumarin analogues of tetrahydroisoquinoline and protoberberine alkaloids” (Eur J Med Chem, 2010)
Calls of active or inactive are those of the source. No cut-off for these calls is given here.

How the values were obtained:
Type in all cases: nucleic-acid assay
[1] = test system: Nucleic Acid; experiment: Induction of Staphylococcus aureus 6538 DNA cleavage after 2 hrs by agarose gel electrophoresis
In short: (§1)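 Genomic DNA was isolated from cultures grown at 37 °C (E. coli and S. aureus in nutrient broth for 24 h; A. niger in potato dextrose broth for 48 h). Extraction used Tris/EDTA/SDS lysis, phenol at 55 °C, chloroform:isoamyl alcohol and ethanol precipitation. DNA was incubated 2 h at 37 °C with compound from a 1 mg/mL DMF stock, then run on agarose in TAE at 50 V for about 30 min against marker and untreated-DNA lanes.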

[2] = test system: Nucleic Acid; experiment: Induction of Escherichia coli ATCC 35218 DNA cleavage after 2 hrs by agarose gel electrophoresis; in short: as §1
[3] = test system: Nucleic Acid; experiment: Induction of Aspergillus niger DNA cleavage after 2 hrs by agarose gel electrophoresis; in short: as §1

SMILES	Activity [1]	Activity [2]	Activity [3]
Cc1ccc2oc(=O)cc(CC3NCCc4ccccc43)c2c1 (stereo unspecified)	inactive	inactive	inactive
Cc1ccc2c3c(c(=O)oc2c1)CN1CCc2ccccc2C1C3 (stereo unspecified)	inactive	inactive	inactive
COc1cc2c(cc1OC)C1Cc3c(c(=O)oc4c3ccc3ccccc34)CN1CC2 (stereo unspecified)	Active	inactive	Active
O=c1oc2c(ccc3ccccc32)c2c1CN1CCc3ccccc3C1C2 (stereo unspecified)	Active	inactive	Active
COc1cc2c(cc1OC)C1Cc3c(c(=O)oc4cc(C)ccc34)CN1CC2 (stereo unspecified)	inactive	inactive	inactive
COc1cc2c(cc1OC)C1Cc3c(c(=O)oc4ccc(C)cc34)CN1CC2 (stereo unspecified)	inactive	inactive	inactive
COc1cc2c(cc1OC)C(Cc1cc(=O)oc3ccc(C)cc13)NCC2 (stereo unspecified)	inactive	inactive	inactive
COc1cc2c(cc1OC)C(Cc1cc(=O)oc3cc(C)ccc13)NCC2 (stereo unspecified)	inactive	inactive	inactive
Cc1ccc2c(CC3NCCc4ccccc43)cc(=O)oc2c1 (stereo unspecified)	inactive	inactive	inactive
O=c1cc(CC2NCCc3ccccc32)c2ccc3ccccc3c2o1 (stereo unspecified)	Active	inactive	Active
COc1cc2c(cc1OC)C(Cc1cc(=O)oc3c1ccc1ccccc13)NCC2 (stereo unspecified)	Active	inactive	Active
Cc1ccc2oc(=O)c3c(c2c1)CC1c2ccccc2CCN1C3 (stereo unspecified)	inactive	inactive	inactive
